Test results taken from PMC4593394 (ACS chemical biology, 2015).

Assays:
wild-type p97 (wt-p97) = wild-type p97 (wt-p97) (Homo sapiens, UniProt P55072); test: Analysis of covalent reactivity: p97 ATPase activity after dialysis; assay type: biochemical; conditions: 1 μM compound, 1 μM p97, 2 mM ATP
Procedure, shortened: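 His-tagged wild-type p97 (pET14b, E. coli BL21(DE3), Talon-purified; 1 μM) was incubated with 1 μM compound in Tris/KCl/MgCl2/DTT buffer pH 7.4 at 4 °C 12 h, 21 °C 6 h or 37 °C 2 h; 1% DMSO served as control. The mixture was dialysed against buffer exchanged three times at 2-h intervals.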

GroEL = GroEL (Escherichia coli, UniProt P0A6F5); test: biochemical; parameters: species or system E. coli
p97–Cys0 = p97–Cys0 (Homo sapiens, UniProt P55072, C105V/C174V/C184V/C209A/C415V/C522A/C535V/C572V/C691V/C695V/C69V/C77V); test: ATPase assay, cysteine-less p97 variant; assay type: biochemical
Procedure, shortened: (§1)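 His-tagged p97 variants were expressed from pET14b in E. coli BL21(DE3) and purified on Talon resin; C522A and C209A were also run on Superose 6. Enzyme (100 nM) was in 50 mM Tris pH 7.4, 150 mM KCl, 10 mM MgCl2, 1 mM DTT. Compound (0.0004–100 μM, 12 points, DMSO) was preincubated 10 min at 21 °C. 100 μM ATP was added at 21 °C. IC50 came from % inhibition versus log concentration.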

p97–C209A = p97–C209A (Homo sapiens, UniProt P55072, C209A); test: ATPase assay, p97 C209A variant; assay type: biochemical
Procedure, shortened: as §1

[1] = system: total ubiquitylated proteins in HEK293 cells; test: Total ubiquitylation, Western blot; assay type: cell-based; conditions: anti-ubiquitin antibody
Procedure, shortened: (§2)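 HEK293 cells were treated with compound in DMEM/10% FBS for 24 h and lysed in SDS sample buffer with sonication. Lysates were run on 4–20% gradient SDS-PAGE and transferred to nitrocellulose, blocked 1 h in 5% milk, then probed with 1:1000 anti-ubiquitin, anti-XBP1s (spliced […] band) or anti-LC3 I/II (LC3-II lowest band). Secondaries were used at 1:3000 with chemiluminescent detection; lamin A or GAPDH served as loading controls.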

[2] = system: Ub^G76VGFP in HEK293 cells; test: Ub^G76VGFP reporter level, Western blot; assay type: cell-based; conditions: anti-GFP Western blot
p97–C522A = p97–C522A (Homo sapiens, UniProt P55072, C522A); test: ATPase assay, p97 C522A variant; assay type: biochemical
Procedure, shortened: as §1

[3] = system: actin (phalloidin), vimentin, and annexin II; test: Immunofluorescence of structural proteins; assay type: cell-based; conditions: HEK293 cells, 4 h, concentrations used in the cellular studies
wt p97 = wt p97 (Homo sapiens, UniProt P55072); test: p97 ATPase assay; assay type: biochemical
Procedure, shortened: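 Test compound in DMSO (0.0004–100 μM) preincubated 10 min at 21 °C, then 100 μM ATP added at 21 °C. IC50 fitted from % inhibition versus log concentration. Screen: 100 μM pure compounds, EDTA positive control.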

ClpX = ClpX (Escherichia coli, UniProt P0A6H1); test: ClpX ATPase assay; assay type: biochemical, bacterial
20S proteasome = 20S proteasome (Homo sapiens, UniProt P20618+P28074); test: 20S proteasome chymotrypsin-like activity; assay type: biochemical; conditions: 1.2 nM 20S proteasome, Suc-LLVY-AMC
Procedure, shortened: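 Kit-supplied 20S proteasome (1.2 nM final) was preincubated with test compound (eight-point, 3-fold serial dilutions) in kit reaction buffer at 37 °C for 10 min. Then 50 μM Suc-LLVY-AMC was added, followed by 1 h at 37 °C. AMC fluorescence was read at ex 380/em 440 nm. IC50 was taken from a semi-log plot of relative fluorescence versus concentration.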

[4] = target: N-ethylmaleimide sensitive factor (NSF) (Cricetulus griseus, UniProt P18708); test: NSF ATPase assay; assay type: biochemical, Chinese hamster (Cricetulus griseus)
Procedure, shortened: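 Chinese hamster NSF was expressed in E. coli Rosetta 2(DE3), purified by Talon then Superdex 200, and used at 200 nM in 50 mM Tris pH 7.4, 150 mM KCl, 10 mM MgCl2, 1 mM DTT. Compound (0.0004–100 μM in DMSO) was preincubated 10 min at 21 °C, then 100 μM ATP was added. IC50 was fitted from % inhibition on a semi-log plot.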

XBP1s in HEK293 cells = test: Unfolded protein response: XBP1 splicing, Western blot; assay type: cell-based; conditions: anti-XBP1 Western blot
Procedure, shortened: as §2

in vitro [5] = conditions: human
in vitro [6] = conditions: human; remark: listed apart in the source
in vitro [7] = conditions: human; remark: listed apart in the source
in vitro [8] = conditions: human; remark: listed apart in the source
in vitro [9] = conditions: human; remark: listed apart in the source
in vitro [10] = conditions: human; remark: listed apart in the source

wt p97, sequence (P55072 whole entry): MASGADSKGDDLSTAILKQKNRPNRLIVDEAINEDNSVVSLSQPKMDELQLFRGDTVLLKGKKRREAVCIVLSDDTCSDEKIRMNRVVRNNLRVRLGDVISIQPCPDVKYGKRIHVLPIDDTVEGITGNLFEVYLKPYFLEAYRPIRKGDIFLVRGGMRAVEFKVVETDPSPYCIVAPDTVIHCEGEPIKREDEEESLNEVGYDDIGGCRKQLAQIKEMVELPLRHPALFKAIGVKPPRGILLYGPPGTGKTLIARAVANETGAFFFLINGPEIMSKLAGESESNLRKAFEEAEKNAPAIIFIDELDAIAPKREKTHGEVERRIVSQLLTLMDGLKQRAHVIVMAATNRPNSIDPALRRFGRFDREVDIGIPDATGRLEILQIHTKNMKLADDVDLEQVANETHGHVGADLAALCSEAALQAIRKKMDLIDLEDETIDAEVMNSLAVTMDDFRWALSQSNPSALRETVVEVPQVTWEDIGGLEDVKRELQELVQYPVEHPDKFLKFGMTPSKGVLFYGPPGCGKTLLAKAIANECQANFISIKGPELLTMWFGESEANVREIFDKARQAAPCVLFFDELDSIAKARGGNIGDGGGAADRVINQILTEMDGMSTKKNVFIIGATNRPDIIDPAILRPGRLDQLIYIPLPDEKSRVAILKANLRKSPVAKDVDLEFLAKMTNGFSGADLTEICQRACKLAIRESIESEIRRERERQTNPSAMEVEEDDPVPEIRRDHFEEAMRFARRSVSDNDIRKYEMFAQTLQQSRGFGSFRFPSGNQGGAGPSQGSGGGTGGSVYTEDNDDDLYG
N-ethylmaleimide sensitive factor (NSF), sequence (P18708 whole entry): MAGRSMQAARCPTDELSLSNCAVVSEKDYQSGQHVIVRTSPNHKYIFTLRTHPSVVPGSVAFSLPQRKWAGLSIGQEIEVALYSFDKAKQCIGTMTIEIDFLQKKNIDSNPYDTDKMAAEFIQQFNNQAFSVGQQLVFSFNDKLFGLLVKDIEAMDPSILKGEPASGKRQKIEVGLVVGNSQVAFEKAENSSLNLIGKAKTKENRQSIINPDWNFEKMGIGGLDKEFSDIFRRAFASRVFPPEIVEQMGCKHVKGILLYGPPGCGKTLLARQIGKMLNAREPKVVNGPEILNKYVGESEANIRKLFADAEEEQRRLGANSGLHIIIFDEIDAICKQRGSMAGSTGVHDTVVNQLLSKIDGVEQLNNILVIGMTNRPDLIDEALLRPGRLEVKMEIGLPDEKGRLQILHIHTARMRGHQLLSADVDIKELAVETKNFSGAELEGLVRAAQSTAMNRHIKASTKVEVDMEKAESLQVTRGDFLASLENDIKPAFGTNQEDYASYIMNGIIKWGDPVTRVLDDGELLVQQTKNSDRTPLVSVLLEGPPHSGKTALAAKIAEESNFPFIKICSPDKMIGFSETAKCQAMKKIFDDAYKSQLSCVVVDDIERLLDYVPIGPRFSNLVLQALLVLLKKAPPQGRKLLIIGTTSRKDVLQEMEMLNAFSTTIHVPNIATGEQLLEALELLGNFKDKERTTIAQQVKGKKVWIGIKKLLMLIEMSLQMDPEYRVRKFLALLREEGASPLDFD
p97–C522A, sequence (P55072 whole entry C522A): as the sequence (P55072 whole entry) above, with C522A counted along it
ClpX, sequence (P0A6H1 whole entry): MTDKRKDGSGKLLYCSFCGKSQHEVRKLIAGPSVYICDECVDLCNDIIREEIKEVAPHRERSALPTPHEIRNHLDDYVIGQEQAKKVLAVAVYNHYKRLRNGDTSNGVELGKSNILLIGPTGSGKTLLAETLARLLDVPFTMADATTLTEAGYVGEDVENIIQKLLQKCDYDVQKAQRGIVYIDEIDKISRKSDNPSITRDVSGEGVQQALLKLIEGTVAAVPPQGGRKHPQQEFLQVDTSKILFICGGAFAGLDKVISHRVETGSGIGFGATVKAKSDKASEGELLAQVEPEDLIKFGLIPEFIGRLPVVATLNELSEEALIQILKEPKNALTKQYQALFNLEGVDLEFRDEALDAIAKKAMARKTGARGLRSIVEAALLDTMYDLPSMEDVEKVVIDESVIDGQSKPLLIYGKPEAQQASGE
p97–Cys0, sequence (P55072 whole entry C69V/C77V/C105V/C174V/C184V/C209A/C415V/C522A/C535V/C572V/C691V/C695V): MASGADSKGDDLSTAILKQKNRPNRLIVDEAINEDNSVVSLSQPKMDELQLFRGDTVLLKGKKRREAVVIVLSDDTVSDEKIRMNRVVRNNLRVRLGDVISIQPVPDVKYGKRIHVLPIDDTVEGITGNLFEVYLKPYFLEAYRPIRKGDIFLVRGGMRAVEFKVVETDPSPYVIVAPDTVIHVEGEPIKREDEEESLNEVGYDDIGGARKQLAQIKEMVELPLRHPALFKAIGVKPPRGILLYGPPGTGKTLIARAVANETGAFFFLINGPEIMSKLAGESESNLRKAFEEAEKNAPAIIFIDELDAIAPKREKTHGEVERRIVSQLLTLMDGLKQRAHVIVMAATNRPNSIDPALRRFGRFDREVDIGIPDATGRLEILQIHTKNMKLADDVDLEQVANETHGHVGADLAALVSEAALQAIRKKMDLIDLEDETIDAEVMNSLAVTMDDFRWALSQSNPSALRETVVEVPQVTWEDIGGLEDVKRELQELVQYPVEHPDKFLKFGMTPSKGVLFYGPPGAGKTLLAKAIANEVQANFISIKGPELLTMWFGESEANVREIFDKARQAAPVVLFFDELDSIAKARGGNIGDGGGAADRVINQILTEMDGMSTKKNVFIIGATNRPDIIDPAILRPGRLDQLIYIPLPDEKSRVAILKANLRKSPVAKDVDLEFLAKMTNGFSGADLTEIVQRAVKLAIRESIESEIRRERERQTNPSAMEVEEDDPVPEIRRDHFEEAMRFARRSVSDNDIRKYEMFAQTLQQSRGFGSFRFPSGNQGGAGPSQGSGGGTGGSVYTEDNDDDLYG
GroEL, sequence (P0A6F5 2-548): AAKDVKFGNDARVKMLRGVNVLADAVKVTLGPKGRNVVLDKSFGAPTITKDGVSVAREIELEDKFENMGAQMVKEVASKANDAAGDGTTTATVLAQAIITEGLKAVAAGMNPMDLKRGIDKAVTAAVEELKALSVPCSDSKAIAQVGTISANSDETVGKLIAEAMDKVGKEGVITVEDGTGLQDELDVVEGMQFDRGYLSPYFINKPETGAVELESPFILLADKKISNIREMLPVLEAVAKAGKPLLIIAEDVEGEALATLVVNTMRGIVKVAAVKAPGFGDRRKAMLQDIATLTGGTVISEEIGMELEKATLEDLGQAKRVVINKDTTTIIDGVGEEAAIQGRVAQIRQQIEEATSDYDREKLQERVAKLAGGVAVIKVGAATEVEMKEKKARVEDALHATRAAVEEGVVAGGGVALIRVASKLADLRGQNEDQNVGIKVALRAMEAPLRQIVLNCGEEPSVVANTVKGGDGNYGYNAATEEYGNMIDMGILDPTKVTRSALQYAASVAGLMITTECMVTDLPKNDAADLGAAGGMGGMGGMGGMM
p97–C209A, sequence (P55072 whole entry C209A): as the sequence (P55072 whole entry) above, with C209A counted along it
wild-type p97 (wt-p97), sequence (P55072 whole entry): as the sequence (P55072 whole entry) above

Structure (SMILES)	IC50 (GroEL)	IC50 (p97–Cys0)	IC50 (p97–C209A)	IC50 (p97–C522A)	IC50 (wt p97)	IC50 (ClpX)	IC50 [4]	further results
CC1=C(CO)C(=O)O[C@@H]([C@@H](C)[C@H]2CC[C@H]3[C@@H]4C[C@H]5O[C@]56[C@@H](O)C=CC(=O)[C@]6(C)[C@H]4CC[C@]23C)C1 [Compound 1, withaferin A]	> 200 µM	> 200 µM	24.9 ± 1.91 µM	> 200 µM	44 ± 0.21 µM	> 200 µM	> 200 µM	inhibition of p97 ATPase remaining after extensive dialysis (wild-type p97 (wt-p97)): slight inhibition remained; total ubiquitylation [1]: increased; level of Ub^G76VGFP reporter [2]: dose-dependent, higher levels of reporter; effects on structural proteins [3]: did not see effects; inhibition of p97 in initial screen (wt p97; 100 μM for pure compounds, 384-well plate): moderate inhibition; effect of ATP concentration on the IC50 value (wt p97; varied ATP concentration): distinct shift in the IC50 value; inhibition of the 20S proteasome (20S proteasome): inhibit; increase in XBP1s (XBP1s in HEK293 cells): did show an increase
CC1=C(CO)C(=O)O[C@@H]([C@@H](C)[C@H]2CC[C@H]3[C@@H]4C[C@H]5O[C@]56[C@@H](O)[C@@H](O)CC(=O)[C@]6(C)[C@H]4CC[C@]23C)C1 [Compound 14, viscosalactone B]	> 200 µM	> 200 µM	> 200 µM	> 200 µM	> 200 µM	> 200 µM	> 200 µM	IC50 at 48 h (in vitro [5]): > 100 µM; IC50 at 48 h (in vitro [6]): > 100 µM; IC50 at 48 h (in vitro [7]): > 100 µM; IC50 at 48 h (in vitro [8]): > 100 µM; IC50 at 48 h (in vitro [9]): > 100 µM; IC50 at 48 h (in vitro [10]): > 100 µM
